Results: publication PMC9523306 (The Journal of Veterinary Medical Science, 2022)

Columns and labels:
Assay in all cases: Reverse transcription-PCR, right cerebral cortex
Assay type in all cases: in vivo, rat
Settings in all cases: retinoic acid + MCAO animals; 5 mg/kg intraperitoneally for four days before MCAO; ratio of PCR product intensity to β-actin intensity; mean ± S.E.M., n=5
[1] = test system: glycerol-3-phosphate dehydrogenase mRNA
How it was run: (§1)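 Male Sprague-Dawley rats (200–220 g). Test compound was given in PEG/0.9% NaCl/ethanol (70/20/10 by volume), and vehicle was solvent alone. The right MCA origin was occluded by intraluminal 4–0 nylon suture for 24 hr; shams had surgery without the suture. Total RNA from the right cortex (Trizol) was used, with 500 ng reverse-transcribed. PCR ran 28–30 cycles (94°C 30 sec, 54–56°C 30 sec, 72°C 1 min), then 1% agarose, UV, densitometry. Two-way ANOVA, Scheffe post-hoc.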

[2] = test system: Adenosylhomocysteinase mRNA
How it was run: as §1

Apolipoprotein A1 mRNA = test system: Apolipoprotein A1 mRNA
How it was run: as §1

[3] = test system: Rab GDP dissociation inhibitor β mRNA
How it was run: as §1

[4] = test system: heat shock protein 60 mRNA
How it was run: as §1

[5] = test system: Isocitrate dehydrogenase [NAD^+] subunit α mRNA
How it was run: as §1

SMILES: CC1=C(/C=C/C(C)=C/C=C/C(C)=C/C(=O)O)C(C)(C)CCC1 [retinoic acid, Retinoic acid]
- Expression levels of glycerol-3-phosphate dehydrogenase mRNA [1]: 0.91 ± 0.02
- Adenosylhomocysteinase mRNA levels [2]: 1.28 ± 0.06
- Apolipoprotein A1 mRNA levels (Apolipoprotein A1 mRNA): 1.13 ± 0.02
- Rab GDP dissociation inhibitor β mRNA levels [3]: 1.02 ± 0.02
- Expression levels of heat shock protein 60 mRNA [4]: 0.95 ± 0.05
- Isocitrate dehydrogenase [NAD^+] subunit α mRNA levels [5]: 1.36 ± 0.05
